Assay outcomes from PubChem.
Only a selection was taken, and hits are over-represented in it overall.
IDH1 R132H inh = blocks human IDH1 R132H reductase activity. 0.18% of 70,000 active. O75874. diaphorase/resazurin fluorescence, 60 min. inhibition, % at 10 µM; in the data active = inhibition above about 34%; inconclusive = no clear call, values can overlap the other calls; inactive = below about 11%;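 note: 0% = DMSO and 100% = no enzyme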
Target sequence (O75874 whole entry R132H): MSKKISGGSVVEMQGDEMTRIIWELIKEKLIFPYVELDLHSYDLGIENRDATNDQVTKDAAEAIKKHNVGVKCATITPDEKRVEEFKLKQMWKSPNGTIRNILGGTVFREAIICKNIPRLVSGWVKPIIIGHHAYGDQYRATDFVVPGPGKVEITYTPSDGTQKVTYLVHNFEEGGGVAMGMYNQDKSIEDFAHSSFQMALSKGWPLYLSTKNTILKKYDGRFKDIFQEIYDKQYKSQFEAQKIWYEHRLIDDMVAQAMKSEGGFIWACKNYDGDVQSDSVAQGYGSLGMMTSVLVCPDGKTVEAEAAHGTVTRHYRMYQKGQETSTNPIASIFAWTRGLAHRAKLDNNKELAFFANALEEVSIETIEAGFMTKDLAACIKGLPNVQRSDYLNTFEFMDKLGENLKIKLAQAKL
KDM4C inh = blocks human GASC-1 (KDM4C) demethylase activity. GST-KDM4C 2-372, H3K9me3 peptide, LANCE TR-FRET. 0.15% of 96,000 active. inhibition, % at 12.5 µM;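 active = mean replicate inhibition above about 25%, with at least 55% of replicates also reaching it, limit read from the data, passing the limit was not always enough; inconclusive = only one of those two conditions met; inactive = neither condition met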
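Assay system: GST-GASC-1 enzyme fragment 2-372 | Amount: 10 nM enzyme | Medium: HEPES buffer, pH 7.5, plus ascorbate | Reagent: H3K9me3 peptide substrate, Fe(II), 2-oxoglutarate | Doses: Single-point compound screen | Incubation: 30 min demethylation and 1 h detection at room temperature | Measured by: LANCE TR-FRET, excitation 340 nm, emissions 618 and 671 nm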
T cruzi growth-1 = inhibitors of T. cruzi proliferation; T. cruzi beta-gal in NIH3T3, GalScreen luminescence, 90 h; inhibition, % at 8.34 µM; 5.9% of 77,000 active; AID 624255;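 active = mean inhibition above about 93%, with at least 55% of replicates each passing it, limit read from the data, passing the limit was not always enough; inconclusive = only one of those two conditions holds; inactive = neither condition holds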
T cruzi growth-2 = inhibitors of T. cruzi proliferation. 72% of 5,600 active. inhibition, % at 8.35 µM. shares compounds with T cruzi growth-1. T. cruzi beta-gal in NIH3T3, GalScreen luminescence, 90 h;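 active = mean replicate inhibition above about 95% and at least 55% of replicates individually reaching it, limit read from the data; inconclusive = only one of the two criteria is met; inactive = neither criterion is met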
T cruzi growth-3 = Trypanosoma cruzi proliferation inhibition; shares compounds with T cruzi growth-1; T. cruzi beta-gal in NIH3T3, GalScreen luminescence, 90 h; inhibition, % at 2.09 µM; 21% of 5,600 active;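 active = mean inhibition above about 95%, with at least 55% of replicates also reaching it, limit read from the data; inconclusive = meets just one of the two conditions; inactive = meets neither condition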;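 note: plate controls were neutral control median for no effect and positive control median for full effect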
NIH3T3 tox = cytotoxicity in mouse NIH/3T3 fibroblasts; 14% of 5,600 active; NIH/3T3 viability, CellTiter-Glo ATP luminescence, 90 h; shares compounds with T cruzi growth-1; cytotoxicity (signal decrease), % at 8.35 µM;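 active = mean signal decrease across replicates above about 35% based on untreated-well scatter, with enough replicates individually passing, limit read from the data; inconclusive = no rule stated though some were filed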;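 note: 0% = median of neutral control wells and 100% = median of positive control wells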
3T3 cytotox 2 = kills mouse NIH/3T3 fibroblasts; shares compounds with T cruzi growth-1; NIH/3T3 viability, CellTiter-Glo ATP luminescence, 90 h; inhibition, % at 24.9 µM; 56% of 5,600 active; AID 651744;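 active = mean loss of cell viability signal at or above a set limit, and enough replicates individually reaching it; inconclusive = meets only the mean limit or only the replicate share; inactive = meets neither condition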;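 note: 0% = median of neutral control wells and 100% = median of positive control wells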
An asterisk follows results filed as active; ? = inconclusive; . = not tested or not shown; ! = not confirmed by another sample.

SMILES	IDH1 R132H inh	KDM4C inh	T cruzi growth-1	T cruzi growth-2	T cruzi growth-3	NIH3T3 tox	3T3 cytotox 2
COc1ccc(C)cc1NC(=O)CN(C1CCCCC1)S(=O)(=O)c1ccc(Cl)cc1	0	.	.	.	.	.	.
COc1ccc(S(=O)(=O)Nc2ccc3c(c2)[C@H]2C[C@@H](CC(=O)NCC4CC4)O[C@@H](CO)[C@H]2O3)cc1	0	0	35	.	.	.	.
C=C1C[C@@]23CC[C@@H]4[C@](C)(C(=O)O)CCC[C@@]4(C)C2=CC[C@H]1C3	0	.	.	.	.	.	.
Cc1c(Cl)cccc1NC(=O)CN1CCC(C(N)=O)(N2CCCCC2)CC1	5	.	.	.	.	.	.
COC(=O)[C@]1(CCS(=O)(=O)c2ccccc2)N=C(c2ccc(OCCCO)cc2)O[C@@H]1c1ccccc1N=[N+]=[N-]	0	.	.	.	.	.	.
C[C@H](O)C#Cc1ccc2c(c1)O[C@H](CN(C)Cc1ccncc1)[C@@H](C)CN([C@H](C)CO)S2(=O)=O	8	-1	57	.	.	.	.
COc1ccc(S(=O)(=O)N(C)C[C@@H]2OCCCC[C@H](C)Oc3ccc(NS(=O)(=O)c4ccccc4)cc3C(=O)N([C@H](C)CO)C[C@@H]2C)cc1	3	1	67	.	.	.	.
C[C@H](CO)N1C[C@H](C)[C@H](CN(C)C(=O)Nc2cccc3ccccc23)OCCCC[C@H](C)Oc2ccc(NS(=O)(=O)c3ccc(F)cc3)cc2C1=O	0	1	28	.	.	.	.
CCC(=O)N1CCCCN2[C@@H](CO)[C@H](c3ccc(C#Cc4ccccc4F)cc3)[C@@H]2C1	.	-2	124*	109*	91	45*	104*
O=C(NCc1ccco1)c1cnsn1	0	.	.	.	.	.	.
O=C(O)CNS(=O)(=O)c1ccc(Cl)c(Cl)c1	0	.	.	.	.	.	.
COc1ccc(S(=O)(=O)Nc2ccc3c(c2)C(=O)N([C@@H](C)CO)C[C@H](C)[C@H](CN(C)S(=O)(=O)c2ccc(Cl)cc2)OCCCC[C@@H](C)O3)cc1	.	-2	99*	104*	84	10	-23
C[C@@H]1CN([C@@H](C)CO)S(=O)(=O)c2ccc(Br)cc2O[C@H]1CN(C)S(=O)(=O)c1ccc(F)cc1	-3	-1	100*	106*	45	23	78*
CCCNC(=O)[C@@H]1[C@@H](CO)[C@@H]2Cn3c(ccc(C4=CCCC4)c3=O)[C@H]1N2Cc1ccncc1	.	1	-1	.	.	.	.
O=C(C1CCOCC1)N1CC[C@@H]2[C@H](CO)Nc3ccc(-c4ccc(F)cc4)cc3[C@@H]21	.	3	?	110*	64	-12	12
COc1ccc(C#Cc2ccc3c(c2)O[C@H](CN(C)C(=O)Nc2cccc(OC)c2)[C@@H](C)CN([C@@H](C)CO)S3(=O)=O)cc1	1	-6	109*	100*	110*	?	17
O=C(CSc1n[nH]c(-c2ccc(Cl)cc2Cl)n1)Nc1ccc(I)cc1	0	.	.	.	.	.	.
C[C@H](CO)N1C[C@H](C)[C@@H](CN(C)Cc2cccnc2)Oc2cc(-c3cccnc3)ccc2S1(=O)=O	.	1	101*!	67	45	20	64*
COc1ccc(-c2ccc3c(c2)[C@@H]2[C@@H](CCN2C(=O)Cc2ccccn2)[C@@H](CO)N3C)cc1	.	0	?	107*	84	-30	-12
CC1(C)Cc2c(sc3c2c(=O)n(Cc2ccccc2)c2nnc(SCC(=O)c4ccc(Br)cc4)n32)CO1	-1	.	.	.	.	.	.
CSc1nnc(CNC(=O)OC(C)(C)C)n1C	-1	.	.	.	.	.	.
C[C@H](CO)N1C[C@H](C)[C@H](CN(C)C(=O)Nc2ccc(C(F)(F)F)cc2)OCCCC[C@H](C)Oc2ccc(NC(=O)Nc3ccc4c(c3)OCO4)cc2C1=O	0	0	111*	100*	109*	6	12
C[C@H]1CCCCO[C@H](CN(C)S(=O)(=O)c2ccc(Cl)cc2)[C@@H](C)CN([C@@H](C)CO)C(=O)c2cc(NC(=O)C3CCCCC3)ccc2O1	.	1	110*	110*	101*	2	20
CC1(C)Cc2ccccc2C(CSc2nc3c(c(C(F)(F)F)n2)CCCC3)=N1	0	.	.	.	.	.	.
COC(=O)c1c(C)oc2cc(Br)c(OCC(=O)c3ccc(F)cc3)cc12	2	.	.	.	.	.	.
SMILES	IDH1 R132H inh	KDM4C inh	T cruzi growth-1	T cruzi growth-2	T cruzi growth-3	NIH3T3 tox	3T3 cytotox 2
O=C(Nc1ccccc1)N1CCCCN2[C@@H](CO)[C@H](c3ccc(C#Cc4ccccn4)cc3)[C@@H]2C1	.	0	72	.	.	.	.
C[C@@H]1CN([C@@H](C)CO)C(=O)c2cc(NC(=O)Nc3ccc(C(F)(F)F)cc3)ccc2O[C@@H](C)CCCCO[C@@H]1CN(C)C(=O)Nc1ccc2c(c1)OCO2	1	1	.	.	.	.	.
COc1ccc(CC(=O)n2nc(-c3ccc(Cl)cc3)nc2NCc2ccco2)cc1OC	0	.	.	.	.	.	.
Cc1ccc(S(=O)(=O)N(C)C[C@H]2OCCCC[C@H](C)Oc3ccc(NS(=O)(=O)c4cccs4)cc3C(=O)N([C@H](C)CO)C[C@@H]2C)cc1	.	-1	68	.	.	.	.
CCCC#Cc1ccc2c(c1)O[C@@H](CN(C)CC1CC1)[C@@H](C)CN([C@@H](C)CO)S2(=O)=O	-1	0	31	.	.	.	.
O=C(CSc1nnc(-c2cccs2)n1-c1ccccc1)c1ccc(Br)cc1	0	.	.	.	.	.	.
C[C@@H]1CN([C@@H](C)CO)S(=O)(=O)c2ccc(C3=CCCCC3)cc2O[C@@H]1CN(C)C(=O)Cc1ccncc1	.	-2	97*	89	59	19	32*
Cc1cccc(OCC(=O)Nc2cccc(-c3nc4ccccc4s3)c2)c1C	0	.	.	.	.	.	.
CCOC(=O)c1c(NC(=O)CSc2nc3ccccc3[nH]2)sc(C)c1C	0	.	.	.	.	.	.
C[C@@H]1CCCCO[C@@H](CN(C)S(=O)(=O)c2ccc(F)cc2)[C@@H](C)CN([C@@H](C)CO)C(=O)c2cc(NS(=O)(=O)c3ccccc3)ccc2O1	0	1	51	.	.	.	.
Cc1ccc(S(=O)(=O)N(CC(N)=O)c2ccc(Br)cc2)cc1	0	.	.	.	.	.	.
C[C@@H]1CN([C@@H](C)CO)C(=O)c2cc(/C=C/c3ccccc3)cnc2O[C@H]1CN(C)Cc1ccc2c(c1)OCO2	3	0	111*	101*	108*	58*	102*
